Biological target: Fatty acid synthase (Homo sapiens) (UniProt P49327)
Assay: Inhibition of FASN in human PC9 cells harboring FASN expression and EGFR delE746-A750 mutant assessed as disruption of AKT/FASN positive feedback loop by measuring reduction in phosphorylated AKT expression at 1 uM after 48 hrs by Western immunoblot based densitometric assay relative to control
Format: cell-based
Method in brief: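 PC-9 or H1703 cells were seeded at 8 × 10^5 per 100 mm dish and treated for 48 h at 1 or 5 µM (or 5, 50 and 100 µM). RIPA lysates were BCA-quantified and run on 8% SDS-PAGE, then transferred to PVDF. Blots were probed for FASN, AKT, phospho-AKT S473 and GAPDH and detected by ECL. Bands were quantified by densitometry and normalised to vehicle control.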

Chain of Fatty acid synthase (Homo sapiens) (P49327 whole entry, looked up): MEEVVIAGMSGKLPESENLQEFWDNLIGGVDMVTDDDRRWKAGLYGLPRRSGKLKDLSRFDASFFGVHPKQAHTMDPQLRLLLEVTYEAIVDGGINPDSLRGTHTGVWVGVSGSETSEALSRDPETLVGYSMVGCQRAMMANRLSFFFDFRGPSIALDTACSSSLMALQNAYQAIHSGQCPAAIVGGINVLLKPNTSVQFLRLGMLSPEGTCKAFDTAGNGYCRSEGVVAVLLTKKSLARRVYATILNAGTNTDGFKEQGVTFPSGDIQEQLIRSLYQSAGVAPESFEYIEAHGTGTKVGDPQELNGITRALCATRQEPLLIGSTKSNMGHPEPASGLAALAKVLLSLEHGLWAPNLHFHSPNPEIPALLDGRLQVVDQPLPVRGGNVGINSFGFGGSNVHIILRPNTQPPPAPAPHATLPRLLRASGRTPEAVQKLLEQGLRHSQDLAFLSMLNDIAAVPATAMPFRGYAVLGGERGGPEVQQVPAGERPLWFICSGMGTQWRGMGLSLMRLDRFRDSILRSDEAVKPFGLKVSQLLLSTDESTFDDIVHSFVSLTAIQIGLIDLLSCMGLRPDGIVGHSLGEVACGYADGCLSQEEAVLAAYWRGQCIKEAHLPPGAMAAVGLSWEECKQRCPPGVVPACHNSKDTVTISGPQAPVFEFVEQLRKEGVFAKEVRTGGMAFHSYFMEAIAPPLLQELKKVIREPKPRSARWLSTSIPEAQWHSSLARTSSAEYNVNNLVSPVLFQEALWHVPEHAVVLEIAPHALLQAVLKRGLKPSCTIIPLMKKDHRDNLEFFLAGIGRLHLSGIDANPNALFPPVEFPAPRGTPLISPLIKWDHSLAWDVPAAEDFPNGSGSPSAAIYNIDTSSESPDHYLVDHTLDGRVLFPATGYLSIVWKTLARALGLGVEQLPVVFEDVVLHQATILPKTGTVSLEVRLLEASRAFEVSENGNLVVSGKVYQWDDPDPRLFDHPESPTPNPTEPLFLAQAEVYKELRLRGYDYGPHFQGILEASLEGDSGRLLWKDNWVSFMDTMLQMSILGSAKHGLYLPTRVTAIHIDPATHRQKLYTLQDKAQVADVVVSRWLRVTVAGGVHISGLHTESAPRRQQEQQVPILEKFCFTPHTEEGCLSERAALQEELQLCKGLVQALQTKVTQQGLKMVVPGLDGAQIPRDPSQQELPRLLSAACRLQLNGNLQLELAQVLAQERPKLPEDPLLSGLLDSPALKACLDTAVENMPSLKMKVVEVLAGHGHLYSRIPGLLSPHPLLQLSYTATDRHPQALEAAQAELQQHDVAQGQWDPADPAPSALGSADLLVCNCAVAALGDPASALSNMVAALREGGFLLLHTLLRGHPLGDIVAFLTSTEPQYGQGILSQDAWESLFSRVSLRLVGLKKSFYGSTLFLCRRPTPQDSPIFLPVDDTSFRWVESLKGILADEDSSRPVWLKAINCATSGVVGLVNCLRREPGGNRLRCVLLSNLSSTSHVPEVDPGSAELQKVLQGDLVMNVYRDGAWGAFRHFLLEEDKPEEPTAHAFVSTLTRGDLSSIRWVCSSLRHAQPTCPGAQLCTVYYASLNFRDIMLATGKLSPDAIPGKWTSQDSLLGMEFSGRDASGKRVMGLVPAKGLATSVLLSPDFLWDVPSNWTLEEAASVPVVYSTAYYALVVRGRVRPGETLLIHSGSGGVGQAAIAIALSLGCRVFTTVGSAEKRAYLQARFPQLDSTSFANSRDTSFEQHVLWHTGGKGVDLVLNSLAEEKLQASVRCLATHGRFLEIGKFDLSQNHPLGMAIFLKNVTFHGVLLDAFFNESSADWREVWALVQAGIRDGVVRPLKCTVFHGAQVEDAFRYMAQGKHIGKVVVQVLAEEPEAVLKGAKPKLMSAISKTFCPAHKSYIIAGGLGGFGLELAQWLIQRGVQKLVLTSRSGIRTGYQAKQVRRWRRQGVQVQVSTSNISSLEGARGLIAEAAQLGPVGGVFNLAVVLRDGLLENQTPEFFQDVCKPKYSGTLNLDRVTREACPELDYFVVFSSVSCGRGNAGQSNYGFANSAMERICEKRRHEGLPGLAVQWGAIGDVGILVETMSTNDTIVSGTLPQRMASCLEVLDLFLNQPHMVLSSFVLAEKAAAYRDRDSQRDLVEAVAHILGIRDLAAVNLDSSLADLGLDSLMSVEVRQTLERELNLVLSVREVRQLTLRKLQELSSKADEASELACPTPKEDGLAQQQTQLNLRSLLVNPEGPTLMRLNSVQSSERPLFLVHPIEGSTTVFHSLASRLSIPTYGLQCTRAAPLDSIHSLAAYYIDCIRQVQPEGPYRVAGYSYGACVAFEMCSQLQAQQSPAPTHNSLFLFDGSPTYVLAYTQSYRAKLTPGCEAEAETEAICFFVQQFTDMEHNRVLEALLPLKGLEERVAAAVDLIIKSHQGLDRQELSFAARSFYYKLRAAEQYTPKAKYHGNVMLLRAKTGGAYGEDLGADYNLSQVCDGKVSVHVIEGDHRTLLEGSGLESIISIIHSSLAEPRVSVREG

| Ratio | Structure (SMILES) |
| --- | --- |
| 0.53 | O=C(Oc1ccc(/C=C/c2cccc(OC(=O)c3cc(O)c(O)c(O)c3)c2)cc1)c1cc(O)c(O)c(O)c1 |
| 0.88 | O=C(Oc1ccc(/C=C/c2ccc(OC(=O)c3cc(O)c(O)c(O)c3)cc2)cc1)c1cc(O)c(O)c(O)c1 |

— ChEMBL document CHEMBL4406830, “Galloyl esters of trans-stilbenes are inhibitors of FASN with anticancer activity on non-small cell lung cancer cells” (Eur J Med Chem, 2019)
